Series [1] in a line: Binding affinity to ganglioside GM3 by ELISA relative to wild type fd phage clone. In a few lines:
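GM3 monolayer was transferred from TBS (20 °C, 30 mN m-1) onto a BSA-blocked plastic plate. Phage clones (0.05-5 nM in TBS) were incubated 30 min at 4 °C. Detection used anti-fd antibody, then peroxidase anti-rabbit IgG (each 1 h, 4 °C), with o-phenylenediamine. ΔA was read at 492 nm in triplicate and expressed relative to wild-type fd phage.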
(In general: In an ELISA, binding on a coated surface is turned into a signal by an enzyme label.)

Another series relates to Influenza A virus. The experiment in a line: Antiviral activity against Influenza A virus (A/Puerto Rico/8/34(H1N1)) infected in MDCK cells after 30 mins by crystal violet-based plaque assay. It is filed as functional, organism-based. To be noted: A/Puerto Rico/8/1934(H1N1), 0.5 h. In short, it runs like this: (§1)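 MDCK cells in 6-well plates were exposed for 30 min at 37 °C, 5% CO2, to 0.2 mL virus (50-200 pfu) with C18-peptide from PBS stock (2 or 10 mM). After a PBS wash, cells were overlaid with 0.6% agarose/MEM (DEAE-dextran, HEPES, acetyltrypsin, BSA) for 2 days. Living cells were stained and plaques counted. IC50 is the concentration giving 50% inhibition.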

Series [2] in a line: Binding affinity to ganglioside GM3 at 10 uM.
For another series, the system named is H3N2 subtype. Briefly: Antiviral activity against Influenza A virus (A/Aichi/2/1968(H3N2)) infected in MDCK cells after 30 mins by crystal violet-based plaque assay. It is filed as functional, organism-based. The conditions noted are these: 0.5 h. In short, it runs like this:
as §1

Series [3] is described as follows: Critical micellar concentration of the compound. In kind it is physicochemical. In short, it runs like this:
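N-stearoyl peptide amide was suspended in PBS containing 1 μM N-phenyl-1-naphthylamine and diluted to 1 nM-0.1 mM. Fluorescence (ex 350, em 450 nm) was read at 25 °C. The cmc is taken at the intersection of two straight lines in the intensity-versus-concentration plot.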

The nature of series [4]: Binding affinity to ganglioside GM3 by quartz crystal microbalance method.
Series [5] is described as follows: Binding affinity to ganglioside 6'GM3 by quartz crystal microbalance method.
The nature of series [6]: Binding affinity to ganglioside GalCer by quartz crystal microbalance method.
The nature of series [7]: Binding affinity to ganglioside GlcCer by quartz crystal microbalance method.
The nature of series [8]: Ratio of Kd for ganglioside GM3 to Kd for ganglioside 6'GM3.
Series [9] is described as follows: Ratio of Kd for ganglioside GM3 to Kd for ganglioside GlcCer.
Series [10] in a line: Ratio of Kd for ganglioside GM3 to Kd for ganglioside GalCer.
The subject of series [11] is B16. The experiment in a line: Inhibition of binding affinity to ganglioside GM3 in mouse B16 cells at 10 nM by flow cytometry in presence of 1 mM Neu5Ac. In kind it is cell-based. In short, it runs like this: (§2)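 B16 cells (2×10^5) were incubated 1 h on ice with phage (10 nM) with or without 1 mM Neu5Ac, Glc or GlcU. They were washed in 1% BSA/PBS, labelled with anti-fd antibody and FITC-conjugated antibody, and analysed by flow cytometry.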
(In flow cytometry, cells or beads pass a laser one at a time.)

Series [12] concerns B16. The experiment in a line: Inhibition of binding affinity to ganglioside GM3 in mouse B16 cells pretreated with neuraminidase at pH 7.4 at 10 nM by flow cytometry. It is filed as cell-based. In a few lines: (§3)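 Sialic acid was removed from B16 cells (2×10^5) with 0.05 units Arthrobacter ureafaciens neuraminidase for 90 min at 37 °C, pH 6.5 or 7.4. After three washes, cells took 10 nM phage and were labelled with anti-fd antibody and FITC-conjugated antibody for flow cytometry.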

Series [13] is described as follows: Selectivity ratio of Kd for ganglioside GalCer to Kd for ganglioside GM3.
In series [14] the test system is B16. The experiment in a line: Inhibition of binding affinity to ganglioside GM3 in mouse B16 cells pretreated with neuraminidase at pH 6.5 at 10 nM by flow cytometry. It is filed as cell-based. In a few lines: as §3
The test system of series [15] is B16. The experiment in a line: Inhibition of binding affinity to ganglioside GM3 in mouse B16 cells at 10 nM by flow cytometry in presence of GlcU. It is filed as cell-based. In short, it runs like this:
as §2

Series [16] relates to B16. Briefly: Inhibition of binding affinity to ganglioside GM3 in mouse B16 cells at 10 nM by flow cytometry in presence of Glc. In kind it is cell-based. In a few lines: as §2
Series [17] concerns B16. Briefly: Binding affinity to ganglioside GM3 in mouse B16 cells at 1 to 10 nM by flow cytometry. In kind it is cell-based. In a few lines:
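B16 monolayer cells (2×10^5) were given serially diluted phage (0.5-10 nM) in 1% BSA/PBS for 1 h on ice. After washes, they were labelled with anti-fd antibody and then FITC anti-rabbit IgG (each 0.5 h on ice) and analysed by flow cytometry.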

The source of these data is ChEMBL document CHEMBL1151941, “Inhibition of influenza virus infections by sialylgalactose-binding peptides selected from a phage library” (J Med Chem, 2009).

The source made the active and inactive calls. The calls are words filed in the database; no cut-off is given here. Where a SMILES comes first, the peptide text is derived from it. The star is where a group is joined. Stearoyl = CCCCCCCCCCCCCCCCCC(=O)*

By IC50 is commonly meant the concentration at which inhibition is half-maximal. Lower therefore signals higher potency. The term Kd denotes the constant that tells how readily two partners part at equilibrium. As a reminder, the inhibition is the drop in the measured response relative to a control, in per cent.

For H-LWRPVLFHSAVRALG-OH, the fold change (FC) in series [1] amounted to 1.7.

The molecule H-RAVWRHSVATPSHSV-NH2 returned an IC50 with Influenza A virus of more than 500 µM.

H-DFRRLPGAFWQLRQP-OH gave an Activity in series [2] of 119 ng/cm2.

With `CCCCCCCCCCCCCCCCCC(=O)N[C@@H](CCCNC(=N)N)C(=O)N[C@@H](C)C(=O)N[C@H](C(=O)N[C@@H](Cc1c[nH]c2ccccc12)C(=O)N[C@@H](CCCNC(=N)N)C(=O)N[C@@H](Cc1cnc[nH]1)C(=O)N[C@@H](CO)C(=O)N[C@H](C(=O)N[C@@H](C)C(=O)N[C@H](C(=O)N1CCC[C@H]1C(=O)N[C@@H](CO)C(=O)N[C@@H](Cc1cnc[nH]1)C(=O)N[C@@H](CO)C(=O)N[C@H](C(N)=O)C(C)C)[C@@H](C)O)C(C)C)C(C)C` (Stearoyl-RAVWRHSVATPSHSV-NH2), the concentration for half-maximal inhibition (IC50) in the series with H3N2 subtype worked out at 68 µM; in the series on Influenza A virus it was 6.5 µM. In [3], this molecule had a CMC of 0.8 µM.

Consider `CC(C)C[C@H](NC(=O)[C@H](CO)NC(=O)[C@H](CC(=O)O)NC(=O)[C@H](Cc1ccccc1)NC(=O)[C@H](C)NC(=O)[C@H](C)NC(=O)[C@H](CCCN)NC(=O)[C@H](C)NC(=O)[C@@H]1CCCN1C(=O)[C@H](CC(=O)O)NC(=O)[C@H](CC(=O)O)NC(=O)CNC(=O)[C@H](CCC(=O)O)NC(=O)[C@H](C)N)C(=O)N[C@@H](CCC(N)=O)C(=O)O`, for which the dissociation constant (Kd) entry in [4], in [5], in [6] and in [7] was “Not Active” throughout.

`CCCCCCCCCCCCCCCCCC(=O)N[C@@H](C)C(=O)N[C@H](C(=O)N[C@@H](C)C(=O)N[C@@H](CO)C(=O)N[C@H](C(=O)N1CCC[C@H]1C(=O)N[C@@H](CCCNC(=N)N)C(=O)N[C@@H](C)C(=O)N[C@@H](CCCNC(=N)N)C(=O)NCC(=O)N[C@@H](CCCCN)C(=O)N[C@@H](Cc1ccc(O)cc1)C(=O)N[C@@H](Cc1c[nH]c2ccccc12)C(=O)N[C@@H](Cc1c[nH]c2ccccc12)C(=O)NCC(N)=O)C(C)C)C(C)C` (Stearoyl-AVASVPRARGKYWWG-NH2): the results for the concentration for half-maximal inhibition (IC50) in the series with H3N2 subtype and with Influenza A virus were 17 µM and 44 µM, respectively. Moreover, in series [3], the CMC amounted to 0.8 µM.

Take H-QQLVYNWWAVSSARR-OH: in series [1], the fold change (FC) is 1.1.

In the case of `CCCCCCCCCCCCCCCCCC(=O)N[C@@H](CC(=O)O)C(=O)N[C@@H](Cc1ccccc1)C(=O)N[C@@H](CCCNC(=N)N)C(=O)N[C@@H](CCCNC(=N)N)C(=O)N[C@@H](CC(C)C)C(=O)N1CCC[C@H]1C(=O)NCC(=O)N[C@@H](C)C(=O)N[C@@H](Cc1ccccc1)C(=O)N[C@@H](Cc1c[nH]c2ccccc12)C(=O)N[C@@H](CCC(N)=O)C(=O)N[C@@H](CC(C)C)C(=O)N[C@@H](CCCNC(=N)N)C(=O)N[C@@H](CCC(N)=O)C(=O)N1CCC[C@H]1C(N)=O` (Stearoyl-DFRRLPGAFWQLRQP-NH2), the 50% inhibitory concentration (IC50) was found to be 19 µM with H3N2 subtype and 52 µM in the series with Influenza A virus. For the same molecule, in [3], the CMC stood at 0.8 µM.

As to H-RAVWRHSVATPSHSV-OH, the Kd in [4] (read-out: Kd) is 0.41 µM; in [5] (read-out: Kd), 2 µM; in [6] (read-out: Kd) it was more than 70 µM; in [7] (read-out: Kd), more than 70 µM. In addition, the figures for the Ratio in series [8], in series [9] and in series [10] were 0.2, less than 0.006 and less than 0.006, respectively. For the same molecule, in series [1], the fold change (FC) stood at 1.5.

For the molecule H-WRGVYFGDRWLGSQP-OH, in [1], the fold change (FC) turned out to be 1.6.

`CCCCCCCCCCCCCCCCCC(=O)NCC(=O)N[C@@H](Cc1c[nH]c2ccccc12)C(=O)N[C@@H](Cc1c[nH]c2ccccc12)C(=O)N[C@@H](Cc1ccc(O)cc1)C(=O)N[C@@H](CCCCN)C(=O)NCC(=O)N[C@@H](CCCNC(=N)N)C(=O)N[C@@H](C)C(=O)N[C@@H](CCCNC(=N)N)C(=O)N[C@@H](C)C(=O)N[C@H](C(=O)N[C@@H](CO)C(=O)N[C@@H](C)C(=O)N[C@H](C(=O)N[C@@H](C)C(N)=O)C(C)C)C(C)C` (Stearoyl-GWWYKGRARAVSAVA-NH2) displayed a half-inhibitory concentration (IC50) in the series with Influenza A virus of 89 µM. The CMC in series [3] amounted to 0.8 µM.

H-GWWYKGRARPVSAVA-NH2: the half-inhibitory concentration (IC50) with Influenza A virus is more than 500 µM.

As for `CCCCCCCCCCCCCCCCCC(=O)NCC(=O)N[C@@H](Cc1c[nH]c2ccccc12)C(=O)N[C@@H](Cc1c[nH]c2ccccc12)C(=O)N[C@@H](Cc1ccc(O)cc1)C(=O)N[C@@H](CCCCN)C(=O)NCC(=O)N[C@@H](CCCNC(=N)N)C(=O)N[C@@H](C)C(=O)N[C@@H](CCCNC(=N)N)C(=O)N1CCC[C@H]1C(=O)N[C@H](C(=O)N[C@@H](CO)C(=O)N[C@@H](C)C(=O)N[C@H](C(=O)N[C@@H](C)C(N)=O)C(C)C)C(C)C` (Stearoyl-GWWYKGRARPVSAVA-NH2), the IC50 in the series on H3N2 subtype is more than 10 µM; with Influenza A virus, 3.2 µM. In addition, in [3], the CMC is 0.8 µM.

As for H-LSWPLHAGRGFRWVS-OH, the fold change (FC) in series [1] turned out to be 0.9.

Turning to `CCCCCCCCCCCCCCCCCC(=O)NCC(=O)N[C@@H](C)C(=O)N[C@@H](Cc1c[nH]c2ccccc12)C(=O)N[C@@H](Cc1ccc(O)cc1)C(=O)N[C@@H](CCCCN)C(=O)NCC(=O)N[C@@H](CCCNC(=N)N)C(=O)N[C@@H](C)C(=O)N[C@@H](CCCNC(=N)N)C(=O)N1CCC[C@H]1C(=O)N[C@H](C(=O)N[C@@H](CO)C(=O)N[C@@H](C)C(=O)N[C@H](C(=O)N[C@@H](C)C(N)=O)C(C)C)C(C)C` (Stearoyl-GAWYKGRARPVSAVA-NH2), in the series with Influenza A virus, the IC50 is 53 µM. The CMC in [3] is 0.8 µM.

`CCCCCCCCCCCCCCCCCC(=O)N[C@@H](C)C(=O)N[C@@H](CCC(=O)O)C(=O)N[C@H](C(=O)N[C@H](C(=O)N[C@@H](CCC(=O)O)C(=O)N[C@@H](CO)C(=O)N[C@@H](CS)C(=O)N[C@@H](CC(C)C)C(=O)N[C@@H](C)C(=O)N[C@@H](CCCCN)C(=O)N1CCC[C@H]1C(=O)N[C@@H](Cc1cnc[nH]1)C(=O)N[C@H](C(=O)N[C@@H](CCC(=O)O)C(=O)N[C@@H](CC(N)=O)C(N)=O)[C@H](C)O)C(C)C)[C@@H](C)O`: the IC50 is more than 100 µM in the series on H3N2 subtype and 66 µM in the series on Influenza A virus. Besides, the CMC in series [3] is 0.8 µM.

Regarding H-GWWYKGRARPVSAVA-OH, the inhibition with B16 [11] was 61%; in the series on B16 [15], 46%. Besides, the Kd in series [4] (read-out: Kd) was 1.5 µM; in series [5] (read-out: Kd), 1.5 µM; in series [6] (read-out: Kd), 9.8 µM; in series [7] (read-out: Kd) it was more than 70 µM. The inhibition entry with B16 [12] and in the series with B16 [16] was “inactive” throughout. For the same molecule, the Ratio in series [13] was 6.5; in series [8] it was 1; in [9] it was less than 0.02; in series [10] it was 0.15. Moreover, the inhibition result with B16 [14] is “Active”. The Activity in series [2] is 39 ng/cm2. Moreover, the fold change (FC) in [1] was 2.1. For the same molecule, the outcome with B16 [17] was Active.

For the molecule H-GWYSSRHYVRSLNGL-OH, the fold change (FC) in [1] was 1.4.
